Data: ChEMBL document CHEMBL4513216, “Probing the Open Global Health Chemical Diversity Library for Multistage-Active Starting Points for Next-Generation Antimalarials” (ACS Infect Dis, 2020)

Assay: Toxicity liver stage against HepG2, at 10uM
Type: cell-based
Set-up: test concentration 10 uM, cell line HepG2-A16-CD81EGFP
Settings: human, HepG2-A16-CD81EGFP cells; read-out: INHIBITION
How it was run: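 Uninfected HepG2-A16-CD81EGFP cells, 3 × 10^3 per well, 1536-well, plated on prespotted compound at 10 μM final, parasite-free screening media added to match infected plates; puromycin 10 μM positive, DMSO 0.5% negative; run in parallel with 48 h PbLuc assay at 37 °C, 5% CO2; viability by CellTiter-Glo luminescence, normalized to controls.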

Question: Which cytotoxicity at 10 µM does the source give for `CCS(=O)(=O)c1ccc(N2CCC(NC(=O)NC(C)CO)CC2)cc1` (stereo not drawn) here?
Answer: 13.9%

Question: For `CN(Cc1cc(C(C)(C)C)n[nH]1)C(=O)c1c[nH]nc1-c1cccc(F)c1`, which cytotoxicity at 10 µM is on record?
Answer: -3.39%

Question: For `CN1CCOC(C(=O)N2CCC3(CCCC3)CC2)C1` (stereo not drawn), which cytotoxicity at 10 µM is on record?
Answer: -1.52%

Question: Which cytotoxicity at 10 µM does the source give for `O=C(CCNc1ncccn1)N1CCCN(c2nccs2)CC1` here?
Answer: -14.3%

Question: For `O=S(=O)(c1ccccc1)N1C[C@@H]2CCN[C@@H]2C1`, which cytotoxicity at 10 µM is on record?
Answer: 2.58%

Question: With `CCOc1cc(C)nc(N2CCN(C(=O)c3cnc[nH]3)CC2)n1` as the compound, how does the cytotoxicity at 10 µM read?
Answer: -11.8%

Question: Which cytotoxicity at 10 µM does the source give for `CC1CCN(CC(=O)N(C)CCc2noc(C3CC3)n2)C1=O` (stereo not drawn) here?
Answer: -133%

Question: Which cytotoxicity at 10 µM does the source give for `Cn1cc(C(O)CNC(=O)c2ccc(F)cc2Cl)cn1` (stereo not drawn) here?
Answer: 0.055%

Question: Which cytotoxicity at 10 µM does the source give for `Cc1noc(C)c1CN(C)C(=O)C1(NS(C)(=O)=O)CCCCC1` here?
Answer: -11.3%

Question: For `Cc1cc(Cc2ccc(F)cc2)cc(C2CCCNC2)n1` (stereo not drawn), which cytotoxicity at 10 µM is on record?
Answer: -3.14%

Question: For `CC(C)N(CC(N)=O)Cc1csc(Cc2ccccc2)n1`, which cytotoxicity at 10 µM is on record?
Answer: -2.32%

Question: With `Cc1nc2ccc(C(=O)N3C[C@@H](O)[C@H](N4CCCC4)C3)cc2[nH]1` as the compound, how does the cytotoxicity at 10 µM read?
Answer: -8.66%

Question: Which cytotoxicity at 10 µM does the source give for `CN(c1ccc(C(=O)NCCCN2CCOCC2)c(Cl)c1)S(C)(=O)=O` here?
Answer: -11.2%

Question: With `Cc1nn(C)cc1-c1cc(C(F)(F)F)nn1CCC#N` as the compound, how does the cytotoxicity at 10 µM read?
Answer: 3.65%

Question: For `O=C(NCCc1nncn1C1CC1)C1(Cc2ccccc2)CCC1`, which cytotoxicity at 10 µM is on record?
Answer: 7.87%

Question: With `Cc1nc(CN2CCc3ncnc(C)c3CC2)cs1` as the compound, how does the cytotoxicity at 10 µM read?
Answer: -1.8%

Question: Which cytotoxicity at 10 µM does the source give for `CN(CC1COc2ccccc2O1)C(=O)NCCCn1cncn1` (stereo not drawn) here?
Answer: -0.884%

Question: Which cytotoxicity at 10 µM does the source give for `COCCN1CCC(CNC(=O)C2(c3ccc(Br)cc3)CCCC2)C1` (stereo not drawn) here?
Answer: -5.3%

Question: For `Cc1cc(C(=O)N2CCc3[nH]cnc3C2C(=O)O)c(-c2ccccc2)o1` (stereo not drawn), which cytotoxicity at 10 µM is on record?
Answer: -1.33%

Question: With `O=C(C1CCC2(CCN(CC3CC3)CC2)O1)N1CCCC1` (stereo not drawn) as the compound, how does the cytotoxicity at 10 µM read?
Answer: 1.58%

Question: Which cytotoxicity at 10 µM does the source give for `Cn1cc(NC(=O)c2cc3c(s2)CCCC3)cn1` here?
Answer: -2.17%

Question: For `CC(C)C(=O)N1CCC2(COCc3cnc(-c4cccnc4)nc32)C1` (stereo not drawn), which cytotoxicity at 10 µM is on record?
Answer: -102%

Question: Which cytotoxicity at 10 µM does the source give for `O=C1CCCCN1CCCC(=O)N1CCC2(CC1)[C@H](O)C[C@@H]2O` here?
Answer: 1.12%

Question: Which cytotoxicity at 10 µM does the source give for `O=C(NCC(F)(F)F)C1CCC(=O)N(C2CCCC2)C1` (stereo not drawn) here?
Answer: -8.77%

Question: Which cytotoxicity at 10 µM does the source give for `CC(=O)N1CCCC1c1nnc2n1CCCCC2` (stereo not drawn) here?
Answer: 4.31%

Question: For `Cc1ccccc1CNC(=O)N1CC[C@@H]2CN(C)S(=O)(=O)[C@@H]2CC1`, which cytotoxicity at 10 µM is on record?
Answer: -0.39%

Question: With `Cc1nc(C)n(Cc2cccc(NC3CCN(C)C3=O)c2)n1` (stereo not drawn) as the compound, how does the cytotoxicity at 10 µM read?
Answer: -0.519%

Question: For `CC(NCCCC#N)c1ccc(S(C)(=O)=O)c(F)c1` (stereo not drawn), which cytotoxicity at 10 µM is on record?
Answer: 6.96%

Question: For `Cc1ccccc1-n1cc(CNc2ncnc3c2CCNCC3)cn1`, which cytotoxicity at 10 µM is on record?
Answer: 1.25%

Question: Which cytotoxicity at 10 µM does the source give for `O=C(NCc1cc[nH]n1)NCC(c1ccc(F)cc1)N1CCOCC1` (stereo not drawn) here?
Answer: -7.77%

Question: For `O=C(c1ccc2c(c1)CCO2)N1CCN(c2ncccn2)CC1`, which cytotoxicity at 10 µM is on record?
Answer: 8.92%

Question: For `Cc1ccsc1C(=O)N1CCCn2nnc(Cn3cccn3)c2C1`, which cytotoxicity at 10 µM is on record?
Answer: 7.37%

Question: Which cytotoxicity at 10 µM does the source give for `CN(CC1(C)COC1)C(=O)c1cc(-c2ccn(C)n2)nc2ccccc12` here?
Answer: 9.81%

Question: Which cytotoxicity at 10 µM does the source give for `CC1CN(CC(=O)Nc2ccncc2)CCN1c1nccs1` (stereo not drawn) here?
Answer: 29.5%

Question: For `COc1cc(N2CCCC(c3ncc[nH]3)C2)ncn1` (stereo not drawn), which cytotoxicity at 10 µM is on record?
Answer: 3.47%

Question: For `O=C(c1cccnc1O)N1CCOC(Cc2cccc(C(F)(F)F)c2)C1` (stereo not drawn), which cytotoxicity at 10 µM is on record?
Answer: 2.26%

Question: For `CC(C)CNc1nnc(SC(C(=O)NCc2cccnc2)C(C)C)s1` (stereo not drawn), which cytotoxicity at 10 µM is on record?
Answer: -5.9%

Question: With `Cn1cc(CNC2CCc3c(ccc(=O)n3Cc3cccnc3)C2)cn1` (stereo not drawn) as the compound, how does the cytotoxicity at 10 µM read?
Answer: -108%

Question: With `O=C(c1cscn1)N1CCC2(CC1)CCN(S(=O)(=O)c1ccccc1)C2` as the compound, how does the cytotoxicity at 10 µM read?
Answer: 10.5%

Question: With `CCOCC1CN(Cc2ccoc2)Cc2nn(CC3CC3)cc21` (stereo not drawn) as the compound, how does the cytotoxicity at 10 µM read?
Answer: -11.9%

Question: For `OC1(CNCc2ccc(F)c(C(F)(F)F)c2)CCSCC1`, which cytotoxicity at 10 µM is on record?
Answer: 5.1%

Question: For `O=S(=O)(C1CC1)N1CCCC2(COCCN(c3nncs3)C2)C1` (stereo not drawn), which cytotoxicity at 10 µM is on record?
Answer: 5.22%

Question: With `CCC(=O)N1CCN(c2ncnc3cc4c(cc23)OCCO4)CC1` as the compound, how does the cytotoxicity at 10 µM read?
Answer: 10.2%

Question: Which cytotoxicity at 10 µM does the source give for `CC(C)(C)CNC[C@H]1Cn2c(-c3ccccc3)cnc2CO1` here?
Answer: -9.14%

Question: For `NC(=O)c1cc(C2CCCN(CCOc3ccc(F)cc3)C2)n[nH]1` (stereo not drawn), which cytotoxicity at 10 µM is on record?
Answer: -7.92%

Question: For `CC(=O)N1CC(C)CN(Cc2ccon2)c2ccccc21` (stereo not drawn), which cytotoxicity at 10 µM is on record?
Answer: 2%

Question: For `COc1nc(C)c(C(=O)N2CCN(c3ncccc3C)CC2)s1`, which cytotoxicity at 10 µM is on record?
Answer: 2.87%

Question: For `CC(C)c1ncc(S(C)(=O)=O)c(C2CCCNC2)n1` (stereo not drawn), which cytotoxicity at 10 µM is on record?
Answer: -1.34%

Question: With `CC(O)CNc1c(NCc2ccco2)c(=O)c1=O` (stereo not drawn) as the compound, how does the cytotoxicity at 10 µM read?
Answer: -3.04%

Question: For `O=C(C1CC(F)(F)C1)N1C[C@@H]2CN(CC3CCCC3)CCO[C@@H]2C1`, which cytotoxicity at 10 µM is on record?
Answer: -8.02%

Question: Which cytotoxicity at 10 µM does the source give for `O=C(NC1CCCN(c2ccc(OC(F)F)cc2)C1)c1cnc[nH]1` (stereo not drawn) here?
Answer: -2.15%

Question: Which cytotoxicity at 10 µM does the source give for `O=S(=O)(C1CC1)N1CCC2(CC1)CC(Oc1ccccn1)CO2` (stereo not drawn) here?
Answer: -139%

Question: For `Cc1cccnc1CNCC1(O)CCCN(CC2CCCCC2)C1=O` (stereo not drawn), which cytotoxicity at 10 µM is on record?
Answer: -2.37%

Question: Which cytotoxicity at 10 µM does the source give for `Cc1ccc2c(c1)N(C(=O)c1nccnc1N)CC(C)O2` (stereo not drawn) here?
Answer: -1.65%

Question: With `O=C1COC2(CCN(c3ccccn3)CC2)CN1` as the compound, how does the cytotoxicity at 10 µM read?
Answer: 9.52%

Question: Which cytotoxicity at 10 µM does the source give for `CC(C)CCC(=O)N1CCC(c2nnc(CN(C)CCO)n2C)CC1` here?
Answer: 0.832%

Question: Which cytotoxicity at 10 µM does the source give for `Cc1cc(C)n(-c2cncc(NCCNC(=O)c3cccnc3)n2)n1` here?
Answer: 7.45%

Question: For `Cc1noc(Cl)c1CCC(=O)N1CCC(CC(N)=O)CC1`, which cytotoxicity at 10 µM is on record?
Answer: -0.0707%

Question: Which cytotoxicity at 10 µM does the source give for `O=C(c1cccnc1)N1CCSCC1` here?
Answer: -15.1%

Question: Which cytotoxicity at 10 µM does the source give for `CSc1ncccc1C(=O)NCCC(O)c1cccs1` (stereo not drawn) here?
Answer: -4.68%

Question: Which cytotoxicity at 10 µM does the source give for `COC(=O)C(CCSC)NC(=O)Cc1c(C)nn(-c2ccccc2)c1C` (stereo not drawn) here?
Answer: -4.31%

Question: For `O=C(c1ccc(-c2ccc(O)nc2)s1)N1CCCCC1`, which cytotoxicity at 10 µM is on record?
Answer: 3.35%

Question: For `Cc1nc([C@@H]2C[C@@H]3CCN(C(=O)Cc4ccsc4)C[C@H]3O2)no1`, which cytotoxicity at 10 µM is on record?
Answer: 1.85%

Question: With `CC(C)CN1CCC(C(=O)Nc2cc(C(F)(F)F)c[nH]c2=O)CC1` as the compound, how does the cytotoxicity at 10 µM read?
Answer: -11.3%

Question: Which cytotoxicity at 10 µM does the source give for `CNC(=O)C1(CCCc2ccncc2)CCN1` (stereo not drawn) here?
Answer: -9.08%

Question: With `CCN(Cc1ccccc1)Cc1nc2c(cnn2C)c(=O)[nH]1` as the compound, how does the cytotoxicity at 10 µM read?
Answer: 2.86%

Question: Which cytotoxicity at 10 µM does the source give for `COc1c(CNCc2cnn(C)c2)c(C(C)C)nn1C` here?
Answer: -7.39%

Question: For `COCc1nc(C(=O)NS(=O)(=O)c2ccc(F)c(F)c2)cs1`, which cytotoxicity at 10 µM is on record?
Answer: 7.97%

Question: For `Cc1cnc(NCCCN2CCCCC2CO)nc1` (stereo not drawn), which cytotoxicity at 10 µM is on record?
Answer: -7.17%

Question: With `CCOc1ccc2oc(-c3cnn(C)c3C)c(O)c(=O)c2c1` as the compound, how does the cytotoxicity at 10 µM read?
Answer: 7.72%

Question: With `Cc1ncsc1CCN(C)Cc1ccc(Br)o1` as the compound, how does the cytotoxicity at 10 µM read?
Answer: -43%

Question: For `Fc1ccc(CN2CCC3(CC2)CN(c2ccccn2)CCO3)cc1`, which cytotoxicity at 10 µM is on record?
Answer: -0.359%

Question: With `O=C(c1ccccc1)N1CCCC(Nc2ccc(F)cc2)C1` (stereo not drawn) as the compound, how does the cytotoxicity at 10 µM read?
Answer: -3.09%

Question: With `Cc1noc(C)c1C(=O)NCC1CCCCN1Cc1ccccc1` (stereo not drawn) as the compound, how does the cytotoxicity at 10 µM read?
Answer: -4.4%

Question: For `Cc1cc(N2CCC(c3ncc[nH]3)CC2)c2ccccc2n1`, which cytotoxicity at 10 µM is on record?
Answer: -9.74%

Question: Which cytotoxicity at 10 µM does the source give for `Cc1cnn(C2CN(Cc3noc(C4CC4)n3)C2)c1` here?
Answer: 4.34%

Question: With `Cc1nc(Nc2ncccn2)cc(C2CCCN2CC(C)C)n1` (stereo not drawn) as the compound, how does the cytotoxicity at 10 µM read?
Answer: 7.02%

Question: With `Cn1cccc1CN1CCC2(CC1)CN(c1ccccc1)C(=O)CO2` as the compound, how does the cytotoxicity at 10 µM read?
Answer: -130%

Question: With `Cc1ccc(C)c(CSc2nnc([C@@H](N)C(C)C)o2)c1` as the compound, how does the cytotoxicity at 10 µM read?
Answer: 5.95%

Question: With `CC(C)Nc1ncnc2c1CCN(C(=O)NCc1cccnc1)CC2` as the compound, how does the cytotoxicity at 10 µM read?
Answer: -150%

Question: Which cytotoxicity at 10 µM does the source give for `CCN1CCN(C(=O)NC(C)c2noc(-c3ccccc3)n2)CC1` (stereo not drawn) here?
Answer: -15.5%

Question: With `CN(C)CCN1C(=O)CC[C@@H]2[C@H]1CCN2Cc1cccc(C#N)c1` as the compound, how does the cytotoxicity at 10 µM read?
Answer: -89.1%

Question: With `CCn1nc(C)c(C(=O)Nc2ccc3c(c2)C(C)(C)C(=O)N3C)c1C` as the compound, how does the cytotoxicity at 10 µM read?
Answer: 6.42%
